# Screening data deposited in PubChem BioAssay by Broad Institute.
# PfHsp90 set2: inhibits growth of yeast expressing Plasmodium falciparum Hsp90; S. cerevisiae expressing PfHsp90, BacTiter-Glo ATP, 48 h; yeast lacking PDR1 and PDR3 efflux regulators; inhibition, % at 9.4 µM; 0.32% of 310,000 active; AID 504621;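 active = every replicate shows inhibition above about 80%, whatever the replicate mean, limit read from the data; inconclusive = mean inhibition reaches the set limit but some replicate falls short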;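 note: 0% = DMSO neutral controls and 100% = 20 µM radicicol positive controls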
# Rtt109 Vps75: C. albicans Rtt109 histone acetyltransferase inhibition; 0.16% of 330,000 active; inhibition, % at 34.9 µM; Q5AAJ8; purified Rtt109/Vps75, ThioGlo CoA-SH fluorescence, 4 h;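 active = inhibition of at least 50% in every replicate; inconclusive = best replicate reaches 50% inhibition but some replicates fall short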
# Target sequence (Q5AAJ8 whole entry, looked up): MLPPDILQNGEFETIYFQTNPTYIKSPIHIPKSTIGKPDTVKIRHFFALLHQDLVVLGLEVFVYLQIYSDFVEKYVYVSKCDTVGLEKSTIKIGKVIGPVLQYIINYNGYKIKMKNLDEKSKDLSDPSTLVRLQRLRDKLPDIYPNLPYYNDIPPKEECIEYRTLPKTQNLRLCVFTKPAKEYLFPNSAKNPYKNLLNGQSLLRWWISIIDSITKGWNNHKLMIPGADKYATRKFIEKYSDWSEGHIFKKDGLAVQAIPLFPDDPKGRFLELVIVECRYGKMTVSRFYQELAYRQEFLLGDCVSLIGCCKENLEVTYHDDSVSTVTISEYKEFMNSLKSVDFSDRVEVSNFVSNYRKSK
# SKKanGAS inh: blocks kanamycin growth of S. pyogenes SKKanGAS strain | BacTiter-Glo, 6 h | inhibition, % at 7.5 µM | 1.3% of 300,000 active;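 active = mean replicate score, as percent of positive control median, at least 50; inconclusive = mean below 50 but one replicate at or above 50; inactive = mean and every replicate below 50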;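 note: strain carries kanamycin resistance gene driven by streptokinase promoter and grows in 40 µg/ml kanamycin; loss of luminescence reflects streptokinase promoter inhibition or plain growth inhibition; 0% = median of DMSO wells and 100% = positive control at its reference dose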
# FN deposition inh: fibronectin deposition inhibition; AH1F fibroblasts, Alexa488-fibronectin deposition fluorescence, overnight; inhibition, % at 12.6 µM; 0.086% of 350,000 active; AID 743247;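 active = mean inhibition across replicates of 30% or more, regardless of how many single replicates reach that level; inconclusive = mean under 30% yet at least half of replicates reach 30%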;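 note: positive control wells lacked labelled fibronectin entirely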
#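 Material: AH1F fibroblast monolayer depositing Alexa488-labelled fibronectin into matrix / Amount: 10000 AH1F cells per well / Signal: fluorescence 485/525 nm / Medium: DMEM, 2% serum / Compound: single dose, pinned / Incubation: 1 h cell adhesion before compound, then overnight fibronectin incubation / Reagent: Alexa488-FN, 24 nM final / Read-out: inhibition of fibronectin deposition signal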
# CSC inhib: blocks cancer stem cells; inhibition, % at 7.5 µM; cancer stem cell-like cells viability, luminescence; AID 2717; 1.1% of 300,000 active; in the data active = inhibition above about 75%; inconclusive = no clear call, values can overlap the other calls; tested in HMLE shEcad cells
# PglD inh: blocks C. jejuni PglD acetyltransferase activity; purified PglD enzyme, DTNB colorimetric CoA detection; inhibition, % at 12.5 µM; AID 602405; 0.098% of 360,000 active; in the data active = inhibition above about 16%, passing the limit was not always enough; inconclusive = no clear call, values can overlap the other calls
# Active calls of the source: *; u = inconclusive; x = no result given. An excerpt weighted towards active compounds, which were near 1.7% of everything screened.
SMILES,PfHsp90 set2,Rtt109 Vps75,SKKanGAS inh,FN deposition inh,CSC inhib,PglD inh
O=C(Nc1ccc2c(c1)CCC2)c1cc(S(=O)(=O)Nc2ccc(F)cc2)c(Cl)cc1Cl,-18.8,-18.4,102.7*,5.0,109.3*,6.2
CCc1cc2c(=O)nc3n(c2s1)Cc1ccccc1/C3=C(/O)c1ccc(F)cc1,-1.7,-10.9,9.4,x,80.7*,-0.1
CCC(=O)N(C)C[C@H]1Oc2cc(C#CCN(C)C)ccc2S(=O)(=O)N([C@@H](C)CO)C[C@H]1C,x,x,x,-6.9,x,-3.9
CCOC(=O)c1[nH]c2ccc(OC)cc2c1NC(=O)c1ccccc1C(=O)O,0.0,7.2,12.1,-1.0,-18.6,x
Cc1ccc2nc(N(CCCN(C)C)C(=O)c3cc(-c4cccs4)nc4ccccc34)sc2c1,-42.4,13.4,18.4,2.6,103.3*,-1.0
O=S(=O)(c1ccc(Cl)cc1)c1snnc1-c1ccccc1,49.3,6.8,15.0,x,107.9*,-34.6
CCOC(=O)c1ccc(NC(=O)c2nc[nH]c2C(=O)N[C@@H](CC(C)C)C(=O)OC(C)(C)C)cc1,-22.4,7.2,20.8,-17.7,42.4,-1.5
Cn1nc(-c2ccc(Cl)cc2)c2cc(C(=O)NCCCN3CCCC3)sc21,-6.6,-2.5,-1.0,-2.8,81.7*,-2.2
Cc1c(Cl)cccc1Nc1nc(N)nc(CN2CCc3ccccc3C2)n1,-10.7,23.1,80.0*,-1.4,17.6,-8.3
CCOc1ccc(NC(=O)CN2CC(c3ccccc3)CC2=O)cc1 (stereo not drawn),-6.9,1.8,-10.4,12.6,-23.5,5.7
CCOc1cccc(/C=N/NC(=O)c2cccnc2)c1O,-1.4,-3.7,20.8,13.6,59.0,2.3
O=C(N/N=C/c1cc(Br)cc(Br)c1O)c1ccncc1,x,x,68.7*,2.2,-5.9,x
Cc1ccc(-c2onc3ccc(C(=O)/C=C/N(C)C)cc23)cc1,119.3*,4.9,15.8,10.1,2.9,-0.4
CCN(CC)S(=O)(=O)c1ccc(C(=O)Nc2nnc(NC(=S)Nc3ccccc3)s2)cc1,-15.0,12.3,31.9,-4.8,69.9,x
Cn1c2ccccc2c(=O)c2ccc(C#Cc3ccc(N)cc3)cc21,-8.8,-5.4,69.8*,-9.8,60.8,4.3
CCCc1nc2ccccc2c(C(=O)OCC(=O)Nc2cccc(S(=O)(=O)N3CCOCC3)c2)c1CC,x,5.2,18.6,-10.9,9.8,2.6
C[C@@H]1CN([C@H](C)CO)C(=O)Cc2cc(NC(=O)CCN3CCOCC3)ccc2O[C@@H]1CN(C)S(=O)(=O)c1ccccc1,x,x,x,x,x,-0.8
C[C@@H]1CCCCO[C@@H](CN(C)S(=O)(=O)c2ccc(F)cc2)[C@H](C)CN([C@H](C)CO)C(=O)c2cc(NS(=O)(=O)c3ccccc3)ccc2O1,x,x,x,x,x,1.8
Cc1noc(C)c1S(=O)(=O)N(C)C[C@H]1Oc2c(NS(=O)(=O)c3cn(C)cn3)cccc2C(=O)N([C@@H](C)CO)C[C@@H]1C,x,x,x,-6.9,x,48.9
Cc1oc2c(c1C(=O)NCc1cccnc1)C(=O)c1ccccc1C2=O,x,x,85.9*,x,100.5*,x
Cc1nn(-c2ccccc2)c(Cl)c1C1C(C#N)=C(N)OC2=C1C(=O)CCC2 (stereo not drawn),17.1,-5.7,86.9*,4.9,-9.2,1.2
Cc1cccc(-n2ncc3c(NC(C)C)ncnc32)c1,20.6,9.2,14.6,31.1*,2.6,2.2
CC1CCN(S(=O)(=O)c2ccc(C(=O)Nc3nnc(-c4ccccn4)o3)cc2)CC1,1.8,-0.8,4.5,11.1,25.5,x
Cc1ccc(CNC(=S)NC2CCC(C(C)(C)C)CC2)cc1 (stereo not drawn),-70.7,-5.9,65.6*,6.0,21.3,2.5
CCC(C)(C)NC(=O)C(OC(=O)c1ccco1)c1ccccc1OC (stereo not drawn),-3.9,-0.7,1.0,30.9*,-5.7,-2.9
SMILES,PfHsp90 set2,Rtt109 Vps75,SKKanGAS inh,FN deposition inh,CSC inhib,PglD inh
Cc1cccc(N/N=C(\C(N)=O)C2=NC(C)(C)Cc3ccccc32)c1,-46.6,3.8,-5.8,10.0,76.3*,x
O=C(c1cccs1)N1N=C(c2ccccc2)CC1c1ccccc1 (stereo not drawn),-16.0,-0.4,57.1*,x,24.8,-0.8
CC(C)n1c(/C=C/[C@@H](O)C[C@@H](O)CC(=O)O)c(-c2ccc(F)cc2)c2ccccc21,29.9,-2.5,3.1,9.8,15.6,-0.8
O=C(Nc1ccc(OCC(F)(F)C(F)F)c(C(F)(F)F)c1)c1ccccc1O,-5.1,10.8,80.9*,6.3,0.7,7.0
CO[C@@H]1CN(C)C(=O)c2cc(NC(=O)Nc3ccccc3)ccc2OC[C@H](C)N(CC2CC2)C[C@H]1C,x,x,x,9.4,x,-3.2
COc1ccc(-c2nc3ccncc3[nH]2)cc1OC,-2.1,6.3,1.8,30.1*,-4.5,-0.1
Cc1nn(-c2ccc(F)cc2)c(Cl)c1/C=C1\C(=O)Nc2ccccc21,-12.2,3.0,x,5.5,78.6*,x
N=C1S/C(=C\c2ccccc2)C(=O)N1c1ccc(F)cc1,x,-6.9,-12.0,0.8,x,x
N#CC1=C2SC=C(c3ccc(Br)cc3)N2CCCC1=O,2.9,6.1,41.1,25.8,86.2*,x
CN(C)CCCNC(=S)NCC(c1ccc(Cl)cc1Cl)c1c[nH]c2ccccc12 (stereo not drawn),2.0,22.8,55.8*,9.4,-14.6,-0.6
C[C@@H]1CN([C@@H](C)CO)C(=O)CCCn2cc(nn2)CO[C@H]1CN(C)S(=O)(=O)c1ccc(Oc2ccccc2)cc1,x,x,x,3.0,x,0.7
S=c1[nH]nc(-c2cccs2)n1/N=C/c1cn(-c2ccccc2)nc1-c1ccccc1,-73.7,-8.1,75.3*,-5.9,24.7,x
CC(=O)Nc1ccc(-c2csc(NC(=O)Cc3cccc(F)c3)n2)cc1,-10.1,4.5,-11.6,-10.6,90.4*,-10.1
Cc1cccc(CS(=O)(=O)c2ncc(Cl)c(C(=O)Nc3nnc(C(C)C)s3)n2)c1,5.4,25.1,0.3,x,107.3*,1.4
Cc1noc(C)c1NC(=O)N(C)C[C@H]1Oc2ccc(NC(=O)Nc3ccc(C(F)(F)F)cc3)cc2CC(=O)N([C@H](C)CO)C[C@@H]1C,x,x,x,x,x,5.9
CC1(C)C2CCC1(C)C(OC(=O)CNc1ccccc1)C2 (stereo not drawn),-0.3,2.3,5.6,-1.3,-0.5,-0.1
CC(c1ccccc1)N1C(=O)c2ccc(C(=O)Nc3ccccc3C(=O)O)cc2C1=O (stereo not drawn),-8.9,2.0,14.2,-13.8,-7.2,3.2
O=C(N[C@H]1C=C[C@@H](CC(=O)N2CCCCC2)O[C@@H]1CO)c1ccccn1,x,x,x,x,x,-5.0
Cc1noc(C)c1NC(=O)Nc1ccc2c(c1)C(=O)N([C@@H](C)CO)C[C@@H](C)[C@@H](CN(C)Cc1ccncc1)OCCCC[C@@H](C)O2,x,x,x,x,x,-4.5
COc1ccc(S(=O)(=O)N(C)C[C@@H]2Oc3c(NC(=O)C4CCOCC4)cccc3C(=O)N([C@@H](C)CO)C[C@H]2C)cc1,x,x,x,-3.2,x,-0.1
CN(C)C(=O)c1cccc(-c2ccccc2[C@@H]2[C@H](C#N)N(C(=O)C3CCCC3)[C@H]2CO)c1,x,x,x,-5.5,x,x
N#CC(c1ccc(Cl)cc1)N1CCOCC1 (stereo not drawn),-1.9,6.9,1.0,3.2,5.0,7.2
